This is a sample that favours compounds with a hit; in the whole collection about 3.9% have one here.
CHOP UPR activ – apoptotic UPR (CHOP) activation; actives 0.34% (n = 330,000); activation, % at 10 µM; CHO-CHOP luciferase reporter, luminescence; percent of tunicamycin response over DMSO baseline; AID 449763;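 active = at 10 µM dose, activation of 40% or more, normalized to positive control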;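 note: 100% = tunicamycin at 10 µg/mL and 0% = DMSO alone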
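Evaluation: % reporter activation, DMSO baseline versus tunicamycin full activation; System: CHO-CHOP luciferase reporter cell line; Input: 500 cells/well; Incubation: 6 h compound treatment, 37 °C; Measured by: Steady-Glo luciferase luminescence; Dosing: one dose, 10 µM in 0.5% DMSO; Buffer or medium: F12 medium, 10% FBS; Benchmarks: positive tunicamycin 10 µg/mL, negative DMSO alone.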
XBP1 UPR activ – activators of adaptive arm of unfolded protein response (XBP1) | CHO-XBP1 luciferase reporter, IRE1-XBP1 UPR activation, luminescence; percent of tunicamycin response, DMSO as zero | activation, % at 20 µM | actives 0.33% (n = 330,000) | AID 463104;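 active = versus positive control, 20 µM dose yields 30% or more activation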;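 note: 100% = tunicamycin at 10 µg/mL and 0% = DMSO only wells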
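Material: CHO cell line with stable XBP1 luciferase reporter; buffer or medium: F12 medium containing 10% fetal bovine serum; compound: single point, 20 µM final compound, 1% DMSO; incubation: 6 h treatment, 37 °C; measured by: glow luminescence from Steady-Glo reagent; evaluation: activation, % of tunicamycin; control set: tunicamycin high, DMSO low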
Gli-Sufu block – antagonists of Gli-Sufu signaling. actives 0.74% (n = 340,000). Sufu-KO-LIGHT fibroblasts, Gli luciferase reporter luminescence. inhibition, % at 5 µM;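 active = inhibition above about 55%, limit read from the data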;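 note: 0% = DMSO-treated cells and 100% = wells with medium but no cells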
CHOP inh – inhibitors of CHOP induction in ER stress response. actives 3.8% (n = 220,000). inhibition, % at 10 µM. AID 2732. CHO-K1 CHOP-promoter luciferase, tunicamycin-induced, 15-18 h;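 active = compounds that reduced the stress-induced luciferase reporter signal by more than about 70% of percent inhibition, limit read from the data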;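 note: 0% = tunicamycin plus vehicle and 100% = wells without tunicamycin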
697 NFkB inh – inhibitors of the PMA/ionomycin-induced NF-kB reporter in 697 B cells | 697 B-cell NF-kB luciferase reporter, 16 h | inhibition, % at 4 µM | actives 0.33% (n = 330,000); in the data active = inhibition above about 35%
Jurkat NFkB inh – lowers PMA/ionomycin-induced NF-kB signal in Jurkat cells; PMA/ionomycin-induced NF-kB luciferase reporter, luminescence; inhibition, % at 4 µM; actives 0.53% (n = 330,000); in the data active = inhibition above about 50%
Gli antag conf – confirmation of Gli-SUFU pathway antagonists | AID 602428 | actives 40% (n = 2,500) | Sufu-KO-LIGHT cells, Gli luciferase reporter, luminescence | shares compounds with Gli-Sufu block | inhibition, % at 5 µM;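 active = mean inhibition at 5 µM reaching about 45%, limit read from the data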;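 note: plate controls were DMSO-treated cells for no effect and wells lacking cells for full effect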
Gli cytotox – counter-screen for Gli-SUFU antagonists: cytotoxicity | shares compounds with Gli-Sufu block | Sufu-KO-LIGHT cells cytotoxicity, ATP luminescence | cytotoxicity, % at 5 µM | actives 32% (n = 2,500) | AID 651994;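 active = mean cytotoxicity at 5 µM above about 25%, limit read from the data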;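 note: cells exposed to compound overnight for roughly 16 to 18 hours; plate controls were DMSO wells with cells for no effect and medium without cells for full effect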
Wnt3a cs – counter-screen for Gli-SUFU antagonists: Wnt3a reporter inhibition; Wnt-LIGHT cells, Wnt3a-driven luciferase reporter, luminescence; actives 20% (n = 2,500); AID 651995; inhibition, % at 6.25 µM; shares compounds with Gli-Sufu block;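 active = mean inhibition above about 25%, limit read from the data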
Starred values were filed as active, the others as inactive; . = no result shown.

SMILES	CHOP UPR activ	XBP1 UPR activ	Gli-Sufu block	CHOP inh	697 NFkB inh	Jurkat NFkB inh	Gli antag conf	Gli cytotox	Wnt3a cs
C/C(=N\Nc1cccc2ccccc12)c1c(O)n(Cc2ccccc2)c(=O)[nH]c1=O	-0.9	-1.6	56.5*	45.5	-7.0	10.7	17.6	11.6	-6.7
CCC(C)NC(=O)CCC(=O)OC1O[C@H]2OC3(C)CC[C@H]4[C@H](C)CCC(C1C)C24OO3 (some centres undefined)	.	.	79.1*	.	.	.	84.2*	22.4	25.5*
CC1CN1P1(=O)OCC(C)([N+](=O)[O-])CO1 (centres undefined)	.	.	-2.5	.	.	.	.	.	.
CCN(CC)CCO	1.4	-0.8	-0.4	.	3.3	-3.2	.	.	.
CCOc1ccc(-n2c(O)c(C=Nc3ccc(N(CC)CC)cc3)c(=O)[nH]c2=O)cc1	1.1	1.9	97.4*	28.6	-33.3	10.5	10.9	16.7	-11.8
Cc1ccc(C)c(NP(=O)(Oc2ccccc2)Oc2ccccc2)c1	4.7	-0.8	6.4	.	17.6	-11.4	.	.	.
OC(c1ccccc1)(c1ccc(Cl)cc1)C1CN2CCC1CC2 (centres undefined)	-1.7	-2.7	58.3*	13.0	-9.6	-3.8	26.6	21.6	-43.5
CCCCn1c(=O)c(C(=O)Nc2ccccc2C)c(O)c2ccccc21	0.9	-1.6	-25.7	.	-15.0	-18.2	.	.	.
CC(C)[N+](C)(CCC(C(N)=O)(c1ccccc1)c1ccccc1)C(C)C	-1.7	-4.5	17.8	13.4	-7.8	12.2	.	.	.
CN1CCN(C(=O)COc2ccc(S(=O)(=O)NC3CCCCC3)cc2Cl)CC1	1.7	-0.4	3.5	.	24.3	6.1	.	.	.
CCOc1ccc(-c2cc(C)[n+](CCO)c(-c3ccc(OCC)cc3)c2)cc1	0.9	-1.5	64.2*	15.4	-16.9	22.8	60.4*	34.2*	-46.9
CCOc1ccc(-c2cc(C)[n+](CCc3ccc(OC)c(OC)c3)c(-c3ccc(OCC)cc3)c2)cc1	12.5	14.1	68.6*	.	-14.0	25.7	79.0*	38.2*	-62.6
C1=C(c2c[nH]c3ccccc23)CCN(Cc2ccccc2)C1	1.2	4.7	55.1*	27.0	-19.7	40.8	19.7	19.6	-50.1
Cc1c(N=Cc2c(O)n(Cc3ccc(F)cc3)c(=O)[nH]c2=O)c(=O)n(-c2ccccc2)n1C	2.0	-0.2	63.0*	54.5	20.9	13.9	22.7	3.6	-25.6
COc1ccc2c3c1OC1C(=O)CC[C@@]4(O)[C@@H](C2)N(CC2CC2)CC[C@]314 (some centres undefined)	1.4	-0.7	15.3	.	7.1	1.0	.	.	.
C[Se]C[C@@H](N)C(=O)O	-1.2	-1.5	-14.8	.	15.0	-4.0	.	.	.
O=c1[nH]c(=S)n(Cc2ccc(F)cc2)c(O)c1C=NCc1cccnc1	-0.3	-1.0	71.7*	28.2	-12.6	-0.8	22.4	-4.8	-13.6
CN(C)c1ccc(/C=C/C=C/c2sc3ccccc3[n+]2C)cc1	4.3	3.9	82.5*	48.1	-44.4	20.4	83.8*	39.8*	48.1*
CCOc1ccc(N=Cc2c(O)n(-c3cc(C)cc(C)c3)c(=O)[nH]c2=O)cc1	-1.2	-4.5	-0.8	49.4	13.8	0.5	.	.	.
Cc1ncc(CN2CCCC(C(=O)c3ccc(C(C)(C)C)cc3)C2)s1 (centres undefined)	0.6	0.7	53.1	38.0	-39.0	3.0	14.0	23.7	-89.7
C/C(=N\N1CCCCCC1)c1c(O)n(C2CCCCC2)c(=O)[nH]c1=O	-1.0	1.4	-1.7	14.6	-13.2	-19.6	.	.	.
CC(=O)Nc1ccc(C(=O)OCC(=O)Nc2ccc(Cl)cc2C(=O)c2ccccc2)cc1	0.3	0.2	4.2	-6.7	-17.4	-6.2	.	.	.
CCOC(=O)CC1c2ccccc2-n2nncc2CN1Cc1ccc(OC)cc1 (centres undefined)	.	.	9.1	.	.	.	.	.	.
CCC1(OC(=O)CN)C(=O)OCc2c1cc1n(c2=O)Cc2cc3ccccc3nc2-1 (centres undefined)	.	.	82.1*	-7.2	.	.	58.7*	59.0*	-82.9
Cc1cc(-c2ccccc2)cc(-c2ccccc2)[n+]1CCc1ccccc1	-0.2	-3.1	91.7*	.	32.6	42.5	91.9*	47.5*	73.0*
SMILES	CHOP UPR activ	XBP1 UPR activ	Gli-Sufu block	CHOP inh	697 NFkB inh	Jurkat NFkB inh	Gli antag conf	Gli cytotox	Wnt3a cs
O=C(O)C1(Br)CC12c1ccccc1-c1ccccc12 (centres undefined)	.	.	-28.6	.	.	.	.	.	.
CC(C)c1ccc(NC(=O)CCNC(=O)N2C[C@H]3C[C@@H](C2)c2cccc(=O)n2C3)cc1	2.0	-3.9	-2.1	.	2.2	-4.9	.	.	.
CCOP(=O)(OCC)C(O)c1cccc([N+](=O)[O-])c1 (centres undefined)	1.3	0.8	57.5*	2.2	10.3	10.5	12.2	25.0*	-34.5
CC=C(CC)C1(CCC)C(=O)NC(=S)NC1=O	.	.	-8.3	.	.	.	.	.	.
CCN(CC)c1ccc(N=Cc2c(O)n(-c3ccccc3)c(=O)[nH]c2=O)cc1	1.8	-2.5	-2.2	26.6	0.1	4.0	.	.	.
O=C(c1ccc(C(F)(F)F)cc1)C1CCCN(Cc2ccncc2)C1 (centres undefined)	1.3	0.1	55.8*	58.1	-16.2	16.0	38.1	21.4	-5.0
CC(=O)c1cn(Cc2ccccc2F)c2ccccc12	4.7	-2.3	59.4*	.	10.8	38.3	48.7*	36.5*	19.0
Cn1cccc1/C=C1\C(=O)NC(=O)N(CCC2=CCCCC2)C1=O	.	.	-7.2	49.2	.	.	.	.	.
COc1cc2c(cc1OC)C1C(=O)c3ccc4c(c3OC1CO2)CC(C(C)C)O4 (centres undefined)	.	.	85.2*	.	.	.	89.3*	46.9*	37.3*
N/C(=N\N=C\c1ccc(O)cc1O)N[N+](=O)[O-]	-0.7	-0.9	55.3*	-3.2	-28.8	-31.0	14.4	15.2	42.1*
FC(F)(F)c1ccc(CNCCc2ccc3c(c2)OCO3)cc1	-0.9	0.7	-10.8	.	-8.6	-17.1	.	.	.
COC(=O)C1=C(c2ccc(OC(F)(F)F)cc2)C[C@@H]2CC[C@H]1N2C(=O)NCCc1ccccc1	0.7	-2.6	-2.2	.	-14.6	-8.3	.	.	.
CC(=O)NC(Cc1ccc(N(CCCl)CCCl)cc1)C(=O)NCC(=O)NCC(=O)O (centres undefined)	-0.4	-2.2	53.2	56.6	9.7	4.5	18.6	3.8	-1.7
COC(=O)C1=C(c2cccc(C#N)c2)C[C@@H]2CC[C@H]1N2C(=O)NCc1ccco1	0.6	-2.6	-16.3	.	4.0	-12.3	.	.	.

High-throughput results as filed in PubChem.
